ChEMBL document CHEMBL1124515, “3,7-Dideazapurine nucleosides. Synthesis and antitumor activity of 1-deazatubercidin and 2-chloro-2'-deoxy-3,7-dideazaadenosine” (1989)
The source made the active and inactive calls. The calls are words filed in the database; no cut-off is given here.

How the values were obtained:
HL-60 = assay: Compound (1 x 10e-4 M) was evaluated in vitro for its ability to inhibit the growth of the human promyelocytic leukemia HL-60; Inactive until maximum tested concentration of 1xe-4 M; type: functional, cell-based
Homo sapiens [1] = species: Homo sapiens; assay: Compound (1 x 10e-4 M) was evaluated in vitro for its ability to inhibit the growth of the human epidermoid carcinoma KB; Inactive until maximum tested concentration of 1xe-4 M; type: functional
L1210 = assay: Compound (1 x 10e-4 M) was evaluated in vitro for its ability to inhibit the growth of the murine leukemia L1210; Inactive until maximum tested concentration of 1xe-4 M; type: functional, cell-based; settings: Mus musculus
P388 = assay: Compound (1 x 10e-4 M) was evaluated in vitro for its ability to inhibit the growth of the murine leukemia P388; Inactive until maximum tested concentration of 1xe-4 M; type: functional, cell-based; settings: Mus musculus
Homo sapiens [2] = species: Homo sapiens; assay: Compound (1 x 10e-4 M) was evaluated in vitro for its ability to inhibit the growth of the human epidermoid carcinoma KB; type: functional
How it was run: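 KB cells in exponential growth, in RPMI-1640 with antibiotics, 3 mM glutamine, 10 mM HEPES and 5% heat-inactivated newborn calf serum. Seeded at 5 × 10³ cells/well and exposed in quadruplicate to compound (DMSO ≤0.5% final), up to a maximum of 1×10^-4 M, for 48 h at 37 °C. [¹²⁵I]-5-iodo-2'-deoxyuridine plus 5-fluoro-2'-deoxyuridine then added for 18 h. Cells trypsin/EDTA-detached, filter-harvested and γ-counted. Inhibition expressed as % of control incorporation.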

SMILES | ID50 (HL-60) | ID50 (Homo sapiens [1]) | ID50 (L1210) | ID50 (P388) | ID50 (Homo sapiens [2]) [nM]
Nc1nc(Cl)cc2c1ccn2[C@H]1C[C@H](O)[C@@H](CO)O1 | Inactive until maximum tested concentration of 1xe-4 M | Inactive until maximum tested concentration of 1xe-4 M | Inactive until maximum tested concentration of 1xe-4 M | Inactive until maximum tested concentration of 1xe-4 M | –
Nc1nccc2c1ccn2[C@H]1C[C@H](O)[C@@H](CO)O1 | Inactive until maximum tested concentration of 1xe-4 M | Inactive until maximum tested concentration of 1xe-4 M | Inactive until maximum tested concentration of 1xe-4 M | Inactive until maximum tested concentration of 1xe-4 M | –
Nc1nc(Cl)cc2c1ccn2[C@@H]1O[C@H](CO)[C@@H](O)[C@H]1O | Inactive until maximum tested concentration of 1xe-4 M | Inactive until maximum tested concentration of 1xe-4 M | Inactive until maximum tested concentration of 1xe-4 M | Inactive until maximum tested concentration of 1xe-4 M | –
Nc1nccc2c1ccn2[C@@H]1O[C@H](CO)[C@@H](O)[C@H]1O | Inactive until maximum tested concentration of 1xe-4 M | Inactive until maximum tested concentration of 1xe-4 M | Inactive until maximum tested concentration of 1xe-4 M | Inactive until maximum tested concentration of 1xe-4 M | –
Nc1ncnc2c1ccn2[C@@H]1O[C@H](CO)[C@@H](O)[C@H]1O | – | – | – | – | 52
